Laboratory results reported in ChEMBL document CHEMBL1142968, “Synthetic anticancer vaccine candidates: rational design of antigenic peptide mimetics that activate tumor-specific T-cells” (2007).
*1 amine or outer side, *2 acyl side, *3 side chain or, on linkers, in order; H or OH if unused. Where a SMILES comes first, the peptide text is derived from it. Side-chain parts run from the residue outwards. [ ]: non-standard residue; d: D form. The star is where a group is joined. X2 = O=C([C@@H]1Cc2c([nH]c3ccccc23)CN1CCN[*:1])[*:2]; X8 = O=C(CN(CCN[*:1])Cc1ccc([N+](=O)[O-])cc1)[*:2]; N(2-Aminoethyl)Gly = O=C(CN(CCN[*:3])[*:1])[*:2]; X7 = O=C(CN(CCN[*:1])CCc1c[nH]c2ccccc12)[*:2]; X4 = O=C([C@@H]1Cc2ccccc2CN1CCN[*:1])[*:2]; X9 = O=C(CN(CCN[*:1])Cc1ccnc2ccccc12)[*:2]; X6 = O=C(CN(CCN[*:1])CCc1ccccc1)[*:2]; X3 = O=C(CN(CCN[*:1])Cc1ccccc1)[*:2]; X1 = O=C(Cc1c[nH]c2ccccc12)*; 3Amb = NCc1cccc(C(=O)O)c1; PhAc = O=C(Cc1ccccc1)*; βAla = NCCC(=O)O

Experiments:
Homo sapiens = species: Homo sapiens; test: Binding affinity to HLA-A2 in TAP-deficient HLA-A2+T2 cells assessed as fluorescence intensity relative to ELA
Summary of the method: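 T2 cells (TAP-deficient, HLA-A2+) loaded overnight at 37 °C in serum-free RPMI-1640 with 100 µM compound plus human β2-microglobulin (100 ng/mL). Washed, stained with HLA-A2 mAb HB54 or isotype control (30 min, 4 °C), then PE anti-mouse IgG (30 min); flow cytometry. RFI = specific MFI / control MFI. Value reported as […].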

T-cell [1] = test: Stimulation of INFgamma production in M77.84 T cells at 10 uM by flow cytometry; format: functional, Homo sapiens
Summary of the method: (§1)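 Melan-A/MART-1-specific CD8 clones. T2 cells are pulsed 1 h at 37 °C with 10 µM compound and washed. 2 × 10^5 of them are co-cultured with 10^5 clone cells in RPMI-1640/10% FCS with brefeldin A (10 µg/mL) for 6 h at 37 °C. Cells are fixed in 4% PFA, then saponin-permeabilized and stained with PE anti-IFN-γ (5 µg/mL, 30 min). Flow cytometry on 10^4 events gives the % IFN-γ+ cells and the MFI.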

T-cell [2] = test: Stimulation of INFgamma production in M199.2.7 T cells at 10 uM by flow cytometry; format: functional, Homo sapiens; summary of the method: as §1
T-cell [3] = test: Stimulation of INFgamma production in M199.3.2 T cells at 10 uM by flow cytometry; format: functional, Homo sapiens; summary of the method: as §1
[4] = Stimulation of INFgamma production in MEL1.37 T cells at 10 uM by flow cytometry; format: functional, Homo sapiens; summary of the method: as §1
T-cell [5] = test: Stimulation of INFgamma production in CDM41 ELA1 T cells at 10 uM by flow cytometry; format: functional, Homo sapiens; summary of the method: as §1
T-cell [6] = test: Stimulation of INFgamma production in M17.29 ELA1 T cells at 10 uM by flow cytometry; format: functional, Homo sapiens; summary of the method: as §1
T-cell [7] = test: Stimulation of INFgamma production in 10C10 T cells at 10 uM by flow cytometry; format: functional, Homo sapiens; summary of the method: as §1
T-cell [8] = test: Stimulation of INFgamma production in CDM41 T cells at 10 uM by flow cytometry; format: functional, Homo sapiens; summary of the method: as §1
T-cell [9] = test: Stimulation of INFgamma production in M17.29 T cells at 10 uM by flow cytometry; format: functional, Homo sapiens; summary of the method: as §1
T-cell [10] = test: Stimulation of INFgamma production in MEL1.38 T cells at 10 uM by flow cytometry; format: functional, Homo sapiens

| Ratio (Homo sapiens) | SMILES | Activity (T-cell [1]) | Activity (T-cell [2]) | Activity [4] | also measured |
| --- | --- | --- | --- | --- | --- |
| 0.86 | CC(C)C[C@H](NC(=O)CCN)C(=O)N[C@@H](C)C(=O)NCCN(CCc1c[nH]c2ccccc12)CC(=O)NCc1cccc(C(=O)N[C@@H](CC(C)C)C(=O)N[C@H](C(=O)N[C@H](C(=O)O)C(C)C)[C@@H](C)O)c1 (H-[βAla]LA[X7][3Amb]LTV-OH) | – | – | – | – |
| 0.96 | CC[C@H](C)[C@H](NC(=O)CNC(=O)CN(CCNC(=O)[C@H](C)NC(=O)[C@H](CC(C)C)NC(=O)CCN)Cc1ccccc1)C(=O)N[C@@H](CC(C)C)C(=O)N[C@H](C(=O)N[C@H](C(=O)O)C(C)C)[C@@H](C)O | – | – | – | – |
| 0.54 | CC(C)C[C@H](NC(=O)CCN)C(=O)N[C@@H](C)C(=O)NCCN(CC(=O)NCc1cccc(C(=O)N[C@@H](CC(C)C)C(=O)N[C@H](C(=O)N[C@H](C(=O)O)C(C)C)[C@@H](C)O)c1)C(=O)Cc1ccccc1 (PhAc-[N(2-Aminoethyl)Gly]([Ala-Leu-βAla])[3Amb]LTV-OH) | – | – | – | – |
| 0.64 | CC(C)C[C@H](NC(=O)CCN)C(=O)N[C@@H](C)C(=O)NCCN1Cc2ccccc2C[C@H]1C(=O)NCc1cccc(C(=O)N[C@@H](CC(C)C)C(=O)N[C@H](C(=O)N[C@H](C(=O)O)C(C)C)[C@@H](C)O)c1 (H-[βAla]LA[X4][3Amb]LTV-OH) | – | – | – | – |
| 0.86 | CC(C)C[C@H](NC(=O)CCN)C(=O)N[C@@H](C)C(=O)NCCN(CC(=O)NCc1cccc(C(=O)N[C@@H](CC(C)C)C(=O)N[C@H](C(=O)N[C@H](C(=O)O)C(C)C)[C@@H](C)O)c1)Cc1ccc([N+](=O)[O-])cc1 (H-[βAla]LA[X8][3Amb]LTV-OH) | – | – | – | – |
| 0.81 | CC(C)C[C@H](NC(=O)CCN)C(=O)N[C@@H](C)C(=O)NCCN1Cc2[nH]c3ccccc3c2C[C@H]1C(=O)NCc1cccc(C(=O)N[C@@H](CC(C)C)C(=O)N[C@H](C(=O)N[C@H](C(=O)O)C(C)C)[C@@H](C)O)c1 (H-[βAla]LA[X2][3Amb]LTV-OH) | – | – | – | – |
| 1.02 | CC(C)C[C@H](NC(=O)CCN)C(=O)N[C@@H](C)C(=O)NCCN(CC(=O)NCc1cccc(C(=O)N[C@@H](CC(C)C)C(=O)N[C@H](C(=O)N[C@H](C(=O)O)C(C)C)[C@@H](C)O)c1)C(=O)Cc1c[nH]c2ccccc12 (X1-[N(2-Aminoethyl)Gly]([Ala-Leu-βAla])[3Amb]LTV-OH) | 12% | 25% | 89% | Activity (T-cell [8]): 31%; Activity (T-cell [9]): 27%; Activity (T-cell [7]): 0%; Activity (T-cell [10]): 44% |
| 0.25 | CC(C)C[C@H](NC(=O)CCN)C(=O)N[C@@H](C)C(=O)NCCN(CCc1ccccc1)CC(=O)NCc1cccc(C(=O)N[C@@H](CC(C)C)C(=O)N[C@H](C(=O)N[C@H](C(=O)O)C(C)C)[C@@H](C)O)c1 (H-[βAla]LA[X6][3Amb]LTV-OH) | – | – | – | – |
| 0.95 | CC(C)C[C@H](NC(=O)CCN)C(=O)N[C@@H](C)C(=O)NCCN(CC(=O)NCc1cccc(C(=O)N[C@@H](CC(C)C)C(=O)N[C@H](C(=O)N[C@H](C(=O)O)C(C)C)[C@@H](C)O)c1)Cc1ccccc1 (H-[βAla]LA[X3][3Amb]LTV-OH) | – | – | – | – |
| 0.9 | CC[C@H](C)[C@H](NC(=O)CNC(=O)CN(CCNC(=O)[C@H](C)NC(=O)[C@H](CC(C)C)NC(=O)[C@@H](N)CCC(=O)O)Cc1ccccc1)C(=O)N[C@@H](CC(C)C)C(=O)N[C@H](C(=O)N[C@H](C(=O)O)C(C)C)[C@@H](C)O | – | – | – | – |
| 1.31 | CC(C)C[C@H](NC(=O)CCN)C(=O)N[C@@H](C)C(=O)NCCN(CC(=O)NCc1cccc(C(=O)N[C@@H](CC(C)C)C(=O)N[C@H](C(=O)N[C@H](C(=O)O)C(C)C)[C@@H](C)O)c1)Cc1ccnc2ccccc12 (H-[βAla]LA[X9][3Amb]LTV-OH) | – | – | – | – |

More lines, now with the values behind:

| SMILES | Ratio (Homo sapiens) | Activity (T-cell [1]) | Activity (T-cell [2]) | Activity [4] | also measured |
| --- | --- | --- | --- | --- | --- |
| CC[C@H](C)[C@H](NCCNC(=O)[C@H](Cc1ccc(O)cc1)NCCNC(=O)[C@H](C)NC(=O)[C@H](CC(C)C)NC(=O)[C@@H](N)CCC(=O)O)C(=O)N[C@@H](CC(C)C)C(=O)N[C@H](C(=O)N[C@H](C(=O)O)C(C)C)[C@@H](C)O | 1.71 | – | – | – | – |
| CC[C@H](C)[C@H](NC(=O)CNC(=O)[C@H](Cc1ccccc1)NC(=O)CNC(=O)[C@H](C)NC(=O)[C@H](CC(C)C)NC(=O)[C@@H](N)CCC(=O)O)C(=O)N[C@@H](CC(C)C)C(=O)N[C@H](C(=O)N[C@H](C(=O)O)C(C)C)[C@@H](C)O | – | 32% | 7% | 71% | Activity (T-cell [3]): 83%; Activity (T-cell [5]): 58%; Activity (T-cell [6]): 48% |
| CC[C@H](C)[C@H](NC(=O)CNC(=O)CN(CCNC(=O)[C@H](C)NC(=O)[C@H](CC(C)C)NC(=O)[C@@H](N)CCC(=O)O)Cc1cccc2ccccc12)C(=O)N[C@@H](CC(C)C)C(=O)N[C@H](C(=O)N[C@H](C(=O)O)C(C)C)[C@@H](C)O | 0.7 | – | – | – | – |
| CC[C@H](C)[C@H](NC(=O)CNC(=O)CN(CCNC(=O)[C@H](C)NC(=O)[C@H](CC(C)C)NC(=O)[C@@H](N)CCC(=O)O)Cc1ccnc2ccccc12)C(=O)N[C@@H](CC(C)C)C(=O)N[C@H](C(=O)N[C@H](C(=O)O)C(C)C)[C@@H](C)O | 0.79 | 0% | 0% | 3% | Activity (T-cell [7]): 0%; Activity (T-cell [3]): 0%; Activity (T-cell [5]): 69%; Activity (T-cell [6]): 0% |
| CC[C@H](C)[C@H](NC(=O)CNC(=O)CN(CCNC(=O)[C@H](C)NC(=O)[C@H](CC(C)C)NC(=O)[C@@H](N)CCC(=O)O)Cc1ccc([N+](=O)[O-])cc1)C(=O)N[C@@H](CC(C)C)C(=O)N[C@H](C(=O)N[C@H](C(=O)O)C(C)C)[C@@H](C)O | 0.85 | 0% | 0% | 0% | Activity (T-cell [7]): 0%; Activity (T-cell [3]): 0%; Activity (T-cell [5]): 64%; Activity (T-cell [6]): 0% |
| CC[C@H](C)[C@H](NC(=O)CNC(=O)[C@H](Cc1ccc(O)cc1)NC(=O)CNC(=O)[C@H](C)NC(=O)[C@H](CC(C)C)NC(=O)[C@@H](N)CCC(=O)O)C(=O)N[C@@H](CC(C)C)C(=O)N[C@H](C(=O)N[C@H](C(=O)O)C(C)C)[C@@H](C)O | – | 4% | 0% | 84% | Activity (T-cell [7]): 0%; Activity (T-cell [3]): 78%; Activity (T-cell [5]): 63%; Activity (T-cell [6]): 32% |
| CC[C@H](C)[C@H](NC(=O)CNC(=O)CN(CCNC(=O)[C@H](C)NC(=O)[C@H](CC(C)C)NC(=O)[C@@H](N)CCC(=O)O)CC1CCCCC1)C(=O)N[C@@H](CC(C)C)C(=O)N[C@H](C(=O)N[C@H](C(=O)O)C(C)C)[C@@H](C)O | 0.86 | – | – | – | – |
| CC[C@H](C)[C@H](NC(=O)CNC(=O)CN(CCNC(=O)[C@H](C)NC(=O)[C@H](CC(C)C)NC(=O)[C@@H](N)CCC(=O)O)Cc1ccc(O)cc1)C(=O)N[C@@H](CC(C)C)C(=O)N[C@H](C(=O)N[C@H](C(=O)O)C(C)C)[C@@H](C)O | 0.83 | 0% | 0% | 0% | Activity (T-cell [7]): 0%; Activity (T-cell [3]): 0%; Activity (T-cell [5]): 46%; Activity (T-cell [6]): 0% |
| CC[C@H](C)[C@H](NCCNC(=O)[C@H](Cc1c[nH]c2ccccc12)NCCNC(=O)[C@H](C)NC(=O)[C@H](CC(C)C)NC(=O)[C@@H](N)CCC(=O)O)C(=O)N[C@@H](CC(C)C)C(=O)N[C@H](C(=O)N[C@H](C(=O)O)C(C)C)[C@@H](C)O | 1.61 | – | – | – | – |
| CC[C@H](C)[C@H](NC(=O)CNC(=O)[C@H](Cc1c[nH]c2ccccc12)NC(=O)CNC(=O)[C@H](C)NC(=O)[C@H](CC(C)C)NC(=O)[C@@H](N)CCC(=O)O)C(=O)N[C@@H](CC(C)C)C(=O)N[C@H](C(=O)N[C@H](C(=O)O)C(C)C)[C@@H](C)O | – | 90% | 15% | 81% | Activity (T-cell [7]): 0%; Activity (T-cell [3]): 54%; Activity (T-cell [5]): 47%; Activity (T-cell [6]): 55% |
